Experimental data from ChEMBL document CHEMBL1148584, “Effect of polyamine homologation on the transport and biological properties of heterocyclic amidines” (J Med Chem, 2006).

What was measured:
[1] = Selectivity for uptake in CHO cell line over CHO-MG cell line at 25 uM; type: functional, Cricetulus griseus
Method in brief: (§1)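 Ratio of intracellular conjugate level in CHO over CHO-MG cells. Both lines were exposed to conjugate 24 h after seeding at 2 × 10⁵ cells/mL, for 24 h with 2 mM aminoguanidine in the medium. Levels were measured by ion-pair HPLC of perchloric extracts and normalised to protein (nmol/mg).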

L1210 [2] = assay: Inhibition of cell growth in L1210 cells in the presence of DFMO; type: functional, cell-based; settings: Mus musculus
Method in brief: (§2)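 L1210 cells seeded at 5 × 10⁴ cells/mL with conjugate added at seeding; CHO/CHO-MG plated at 2 × 10³ cells/mL with conjugate added after overnight (24 h). 5 mM DFMO added together with conjugate; medium contains 2 mM aminoguanidine. After 48 h, growth read by MTT formazan absorbance at 540 nm. IC50 is 50% growth inhibition; mean of three determinations.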

L1210 [3] = assay: Intracellular level of spermine in L1210 cells in the presence of DFMO at 10 uM; type: functional, cell-based; settings: Mus musculus
Method in brief: (§3)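 L1210 cells in RPMI 1640/10% FCS with 2 mM aminoguanidine, seeded at 4 × 10⁴ cells/mL. Conjugate, with or without 5 mM DFMO, added at seeding; cells cultured 48 h, washed in cold NaCl, and extracted with 0.2 N HClO₄. Conjugate and free putrescine, spermidine and spermine quantified by ion-pair HPLC (UV 254 nm, fluorescence ex 345/em 455 nm); normalised to protein. Student's t-test, p<0.05.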

L1210 [4] = assay: Intracellular level of spermidine in L1210 cells in the absence of DFMO at 10 uM; type: functional, cell-based; settings: Mus musculus; method in brief: as §3
CHO [5] = assay: Inhibition of cell growth in CHO cells in the presence of DFMO; type: functional, cell-based; settings: Cricetulus griseus; method in brief: as §2
L1210 [6] = assay: Intracellular level of putrescine in L1210 cells in the presence of DFMO at 10 uM; type: functional, cell-based; settings: Mus musculus; method in brief: as §3
CHO-MG [7] = assay: Inhibition of cell growth in CHO-MG cells in the presence of DFMO; type: functional, cell-based; settings: Cricetulus griseus; method in brief: as §2
L1210 [8] = assay: Intracellular level of conjugate in L1210 cells in the absence of DFMO at 10 uM; type: functional, cell-based; settings: Mus musculus; method in brief: as §3
Phosphodiesterase 1 = Phosphodiesterase 1 (Bos taurus, UniProt Q01061+P14100); assay: Inhibition of bovine calmodulin-activated cAMP dependent phosphodiesterase; type: protein assay
Method in brief: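 Crude bovine heart PDE preparation containing calmodulin and Ca²⁺ (0.2 milliunit). Incubated 20 min at 37 °C with 0.1 mM [8-³H]cAMP and graded drug concentrations in 30 mM Tris-HCl, 3 mM MgSO₄, 0.6 mM AMP. Stopped with ZnSO₄; Ba(OH)₂ precipitated AMP with BaSO₄; supernatant radioactivity counted. IC50 is the concentration giving 50% inhibition.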

L1210 [9] = assay: Intracellular level of putrescine in L1210 cells in the absence of DFMO at 10 uM; type: functional, cell-based; settings: Mus musculus; method in brief: as §3
CHO [10] = assay: Cellular uptake in CHO cells at 25 uM; type: ADME, cell-based, Cricetulus griseus; settings: chinese hamster
Method in brief: (§4)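 CHO (RPMI 1640, 10% FCS, 2 mM aminoguanidine) and CHO-MG (plus L-proline) cells seeded at 2 × 10⁵ cells/mL. Conjugate added 24 h after seeding and cells harvested 24 h later, then washed in cold 0.14 M NaCl and sonicated in 0.2 N HClO₄. Supernatant analysed by ion-pair reversed-phase HPLC (n-octanesulfonate), expressed as nmol/mg protein; mean ± SD of three determinations.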

L1210 [11] = assay: Intracellular level of spermidine in L1210 cells in the presence of DFMO at 10 uM; type: functional, cell-based; settings: Mus musculus; method in brief: as §3
CHO-MG [12] = assay: Cellular uptake in CHO-MG cells at 25 uM; type: ADME, cell-based, Cricetulus griseus; settings: chinese hamster; method in brief: as §4
L1210 [13] = assay: Intracellular level of spermine in L1210 cells in the absence of DFMO at 10 uM; type: functional, cell-based; settings: Mus musculus; method in brief: as §3
L1210 [14] = assay: Intracellular level of conjugate in L1210 cells in the presence of DFMO at 10 uM; type: functional, cell-based; settings: Mus musculus; method in brief: as §3
[15] = Selectivity for uptake CHO cell line over CHO-MG cell line at 50 uM; type: functional, Cricetulus griseus; method in brief: as §1
CHO [16] = assay: Cellular uptake in CHO cells at 50 uM; type: ADME, cell-based, Cricetulus griseus; settings: chinese hamster; method in brief: as §4
CHO-MG [17] = assay: Cellular uptake in CHO-MG cells at 50 uM; type: ADME, cell-based, Cricetulus griseus; settings: chinese hamster; method in brief: as §4
L1210 [18] = assay: Intracellular level of spermidine in L1210 cells in the presence of DFMO at 50 uM; type: functional, cell-based; settings: Mus musculus; method in brief: as §3
L1210 [19] = assay: Intracellular level of conjugate in L1210 cells in the absence of DFMO at 50 uM; type: functional, cell-based; settings: Mus musculus; method in brief: as §3
L1210 [20] = assay: Intracellular level of conjugate in L1210 cells in the presence of DFMO at 50 uM; type: functional, cell-based; settings: Mus musculus; method in brief: as §3
L1210 [21] = assay: Intracellular level of spermidine in L1210 cells in the absence of DFMO at 50 uM; type: functional, cell-based; settings: Mus musculus; method in brief: as §3
L1210 [22] = assay: Intracellular level of putrescine in L1210 cells in the presence of DFMO at 50 uM; type: functional, cell-based; settings: Mus musculus; method in brief: as §3
L1210 [23] = assay: Intracellular level of spermine in L1210 cells in the presence of DFMO at 50 uM; type: functional, cell-based; settings: Mus musculus; method in brief: as §3
L1210 [24] = assay: Intracellular level of putrescine in L1210 cells in the absence of DFMO at 50 uM; type: functional, cell-based; settings: Mus musculus; method in brief: as §3
L1210 [25] = assay: Intracellular level of spermine in L1210 cells in the absence of DFMO at 50 uM; type: functional, cell-based; settings: Mus musculus; method in brief: as §3

| IC50 (L1210 [2]) [nM] | IC50 (Phosphodiesterase 1) [µM] | Drug uptake (CHO [16]) [nmol/mg] | Drug uptake (CHO-MG [17]) [nmol/mg] | Compound | Drug uptake (L1210 [3]) [nmol/mg] | Drug uptake (L1210 [4]) [nmol/mg] | IC50 (CHO [5]) [µM] | Drug uptake (L1210 [6]) [nmol/mg] | IC50 (CHO-MG [7]) [µM] | Drug uptake (L1210 [8]) [nmol/mg] | Drug uptake (L1210 [9]) [nmol/mg] | Drug uptake (L1210 [11]) [nmol/mg] | Drug uptake (L1210 [13]) [nmol/mg] | Drug uptake (L1210 [14]) [nmol/mg] | Selectivity ratio [15] | further results |
| --- | --- | --- | --- | --- | --- | --- | --- | --- | --- | --- | --- | --- | --- | --- | --- | --- |
| 3100 | 23 |  |  | CNc1ccc(C2c3ccccc3N=C(NCCCNCCCCNCCCN)C2(C)C)cc1 (stereo not drawn) | 7.8 | 17 | 11 | 0.07 | 23 | 0.54 | 1.1 | 0.66 | 9.4 | 0.74 |  | Selectivity ratio [1]: 0.9; Drug uptake (CHO [10]): 0.72 nmol/mg; Drug uptake (CHO-MG [12]): 0.81 nmol/mg |
|  | > 500 |  |  | OCCCNC1=Nc2ccccc2CC1 |  |  |  |  |  |  |  |  |  |  |  |  |
| 1000 | 19 | 0.66 | 0.66 | CC1C[C@]2(C)C(NCCCNCCCCNCCCN)=Nc3ccccc3[C@@H]2N(C)c2ccccc21 (stereo partly drawn) | 5.8 | 18 | 9.1 | 0.04 | 27 | 0.59 | 1.5 | 0.49 | 9.7 | 1.5 | 1 |  |
|  | 64 | 1.2 | 1.7 | CNc1ccc(C2c3ccccc3N=C(NCCCNCCCCN)C2(C)C)cc1 (stereo not drawn) |  |  |  |  |  |  |  |  |  |  | 0.7 | Drug uptake (L1210 [18]): 2.4 nmol/mg; Drug uptake (L1210 [19]): 0.77 nmol/mg; Drug uptake (L1210 [20]): 0.62 nmol/mg; Drug uptake (L1210 [21]): 15 nmol/mg; Drug uptake (L1210 [22]): 0.08 nmol/mg; Drug uptake (L1210 [23]): 8 nmol/mg; Drug uptake (L1210 [24]): 1.1 nmol/mg; Drug uptake (L1210 [25]): 9.2 nmol/mg |
